Laboratory results taken from publication PMC10134466 (ACS Omega, 2023).

Experiments:
HeLa cells = conditions: cited from earlier work
[1] = test system: BT-474 human breast ductal carcinoma cells; assay: 2D dose–response assay; type: cell-based; conditions: 24 h treatment, n = 3/dose
Procedure, shortened: (§1)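 Cells were trypsinized, seeded at 250,000 cells/mL in 96-well plates and cultured 24 h before dosing. Test compound was dissolved in 100% DMSO and serially diluted 1:2 in media to 5000–40 μg/mL dosing solutions, which were diluted 10-fold in the well (final DMSO ≤1%), in triplicate. Plates were incubated 24 h at 37 °C, 5% CO2, then viability was read by CCK-8. Controls: cell-free media and untreated cells. Absolute IC50 was calculated.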

[2] = test system: MCF-7 human breast epithelial adenocarcinoma cells; assay: 2D dose–response assay; type: cell-based; conditions: 24 h treatment, n = 3/dose
Procedure, shortened: as §1

[3] = test system: AU565 human breast adenocarcinoma cells; assay: 2D dose–response assay; type: cell-based; conditions: 24 h treatment, n = 3/dose
Procedure, shortened: as §1

[4] = test system: MDA-MB-231 triple negative human breast adenocarcinoma cells; assay: 2D dose–response assay; type: cell-based; conditions: 24 h treatment, n = 3/dose
Procedure, shortened: as §1

CCD1065SK HDF = assay: 2D dose–response assay; type: cell-based, human; conditions: 24 h treatment, nontumorigenic fibroblasts
Procedure, shortened: as §1

sheep erythrocytes = assay: Hemolytic activity; type: cell-based; conditions: sheep RBC 2% v/v, 37 °C, 1 h
Procedure, shortened: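 Fresh sheep RBCs were washed in PBS pH 7.4 until the supernatant was clear, with 1000 rpm, 8 min spins. RBCs were exposed to test compound at 2000–5 μg/mL in PBS containing 5% DMSO, then centrifuged 1000 rpm, 8 min at RT. Supernatant absorbance was read at 540 nm, with 630 nm background. Controls: PBS/5% DMSO (negative) and 1% v/v Triton X-100 (positive).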

BT-474 3D spheroids = assay: 3D dose–response assay, liquid-overlay spheroids; type: cell-based, human; conditions: 24 h treatment, n = 3/dose
Procedure, shortened: (§2)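 Spheroids formed by liquid overlay: 250,000 cells/mL in round-bottom nonadherent wells with 2.5% v/v Matrigel, centrifuged 10 min at 1000 rpm, then matured 4 days. Test compound DMSO stocks were serially diluted 1:2 to 10,000–80 μg/mL and diluted 10-fold in wells (final DMSO ≤1% v/v), in triplicate. Incubation 24 h at 37 °C, 5% CO2; viability by CellTiter 3D luminescence. Absolute IC50 by nonlinear regression.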

MDA-MB-231 3D spheroids = assay: 3D dose–response assay, liquid-overlay spheroids; type: cell-based, human; conditions: 24 h treatment, n = 3/dose
Procedure, shortened: as §2

[5] = Critical micelle concentration; type: physicochemical; conditions: 0.1 M NaHCO3, pH 8.7, 22 °C
Procedure, shortened: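 Surface tension across a concentration series was measured by Wilhelmy platinum-plate tensiometry on freshly prepared samples, in triplicate. Separate linear regressions were fitted to the declining and flat regions of the surface tension–concentration curve; their intersection gave the CMC.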

BT-474 cells = assay: CellTox Green cytotoxicity assay: cell lysis; type: cell-based, human; conditions: dosed at IC50; 1, 6, 12, 24 h post exposure
MDA-MB-231 cells = assay: CellTox Green cytotoxicity assay: cell lysis; type: cell-based, human; conditions: dosed at IC50; 1, 6, 12, 24 h post exposure
[6] = test system: nontumorigenic keratinocytes; conditions: 30 μM; cited from earlier work
osteoblasts = conditions: 5 μM; cited from earlier work
erythrocytes = conditions: therapeutic dose used for viral inactivation; cited from earlier work

| Substance | IC50 toward HeLa cells (HeLa cells) [µg/mL] | IC50 2D monolayer BT-474 [1] [µg/mL] | IC50 2D monolayer MCF-7 [2] [µg/mL] | IC50 2D monolayer AU565 [3] [µg/mL] | IC50 2D monolayer MDA-MB-231 [4] [µg/mL] | IC50 2D monolayer CCD1065SK HDF (CCD1065SK HDF) [µg/mL] | IC50 erythrocytes (50% of RBCs lysed) (sheep erythrocytes) [µg/mL] | IC50 3D spheroids BT-474 (BT-474 3D spheroids) [µg/mL] | IC50 3D spheroids MDA-MB-231 (MDA-MB-231 3D spheroids) [µg/mL] | CMC [5] [µg/mL] | extent of cell lysis, BT-474 (BT-474 cells) | extent of cell lysis, MDA-MB-231 (MDA-MB-231 cells) | cell viability, nontumorigenic keratinocytes [6] [%] | cell viability, osteoblasts (osteoblasts) [%] | concentration at which rapid lysis of erythrocytes occurred (erythrocytes) [µM] |
| --- | --- | --- | --- | --- | --- | --- | --- | --- | --- | --- | --- | --- | --- | --- | --- |
| C15-surfactin-O-methyl ester | 47.7 |  |  |  |  |  |  |  |  |  |  |  |  |  |  |
| Surfactin [Compound 1, reference compound] |  | 21 | 24 | 110 | 84 | 180 | 38 | 330 | 140 | 9.5 | cell lysis of both BT-474 and MDA-MB-231 cells was observed | cell lysis of both BT-474 and MDA-MB-231 cells was observed | 100 | 100 | 40 |
| C15-surfactin | 25.2 |  |  |  |  |  |  |  |  |  |  |  |  |  |  |
